Measured values pooled from the literature.
Protocols differ between the studies behind these lines.
Organism: Pichia kudriavzevii
Observed: microbial growth
Strain: ATCC6258

CCCCCOc1c(OC)cc(NC(C)CCCNC(=O)C(N)Cc2cc3ccccc3[nH]2)c2nc(C(C)(C)C)ccc12 (centres unmarked)
MIC: 10 µg/mL

C=C(C)[C@@H]1CC[C@]2(C)CC[C@]3(C)[C@H](CC[C@@H]4[C@@]5(C)CCC(=O)C(C)(C)[C@@H]5CC[C@]43C)[C@@H]12
MIC (broth dilution; 48 h): 500 µg/mL

C[C@@H]1[C@H](O)[C@@H](C)/C=C/C=C/C=C/C=C/C=C/C=C/C=C/[C@H](O[C@@H]2O[C@H](C)[C@@H](O)[C@H](N)[C@@H]2O)C[C@@H]2O[C@](O)(C[C@@H](O)C[C@@H](O)[C@H](O)CC[C@@H](O)C[C@@H](O)CC(=O)O[C@H]1C)C[C@H](O)[C@H]2C(=O)O
MIC (broth dilution): 0.5 µg/mL

C=C(C)[C@@H]1CC[C@]2(C(=O)O)CC[C@]3(C)[C@H](CC[C@@H]4[C@@]5(C)CC[C@H](O)C(C)(C)[C@@H]5CC[C@]43C)[C@@H]12
MIC (broth dilution; 48 h): 250 µg/mL

CCCCCN1CCN(CC(O)(Cn2cncn2)c2ccc(F)cc2F)CC1 (centres unmarked)
MIC (broth dilution; 48 h): > 31.3 µg/mL

OC(Cn1cncn1)(Cn1cncn1)c1ccc(F)cc1F
MIC (broth dilution; 48 h): 50 µg/mL

CCCCCCCCCCCN1CCNCC1
MIC (broth dilution; 48 h): 7.8 µg/mL

CCCCCCCOc1c(OC)cc(NC(C)CCCNC(=O)C(N)C(C)CC)c2nc(C(C)(C)C)ccc12 (centres unmarked)
MIC: 10 µg/mL

CCCCCCCCCCCCCCN1CCNCC1
MIC (broth dilution; 48 h): 0.975 µg/mL

CCCCCCOc1c(OC)cc(NC(C)CCCN)c2nc(C(C)(C)C)cc(C)c12 (centres unmarked)
MIC: 5 µg/mL

C[C@@H]1[C@H](O)[C@@H](C)/C=C/C=C/C=C/C=C/C=C/C=C/C=C/[C@H](O[C@@H]2O[C@H](C)[C@@H](O)[C@H](N)[C@@H]2O)C[C@@H]2O[C@](O)(C[C@@H](O)C[C@@H](O)[C@H](O)CC[C@@H](O)C[C@@H](O)CC(=O)O[C@H]1C)C[C@H](O)[C@H]2C(=O)O
MIC: 1.35 µM
